# Measurements published in publication PMC2924166 (Proteins, 2009).
# Key:
# Type in all cases: binding
# [1] = target: WT CaM1–148 (Rattus norvegicus, UniProt P0DP29); experiment: Fluorescence anisotropy titration of Fl-CaMKIIp with WT CaM1–148
# [2] = Equilibrium calcium titration of CaM, sites I and II; conditions: pH 7.4, 22°C
# Method in brief: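 Recombinant CaM constructs (1–148, 1–80) at 2 μM were used alone or with 10 μM CaMKII CaM-binding-domain peptide (residues 290–309, 1:5). CaCl2 was titrated to 1 nM–0.01 M. Phe fluorescence was read at ex 250/em 280 nm. Free Ca2+ came from 0.1 μM Oregon Green, or XRhod5F with peptide. Runs were done ≥3 times, normalized, and fit by nonlinear least squares to ΔG1, ΔG2.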
# [3] = Equilibrium calcium titration of CaM, sites III and IV; conditions: pH 7.4, 22°C
# [4] = Calcium affinity of fluorescent indicator dyes; conditions: higher affinity for calcium
# [5] = peptide equivalent 0, 2 μM CaM, 50 mM HEPES, 100 mM KCl, 1 mM MgCl2, 0.05 mM EGTA, 5 mM NTA, Oregon Green, repeated at least three times
compound,measurement,setting,value
CC[C@H](C)[C@H](NC(=O)[C@H](C)NC(=O)CNC(=O)[C@H](CCCCN)NC(=O)[C@H](CC(C)C)NC(=O)[C@H](CCCCN)NC(=O)[C@H](CCCNC(=N)N)NC(=O)[C@H](CCCNC(=N)N)NC(=O)[C@H](C)NC(=O)[C@H](CC(N)=O)NC(=O)[C@H](Cc1ccccc1)NC(=O)[C@H](CCCCN)NC(=O)[C@H](CCCCN)NC(=O)[C@@H](N)CC(C)C)C(=O)N[C@@H](CC(C)C)C(=O)N[C@H](C(=O)N[C@H](C(=O)N[C@@H](CCSC)C(=O)N[C@@H](CC(C)C)C(=O)N[C@@H](C)C(=O)O)[C@@H](C)O)[C@@H](C)O [CaMKIIp],level of saturation of CaMKIIp by CaM1–148,"[1]; 10 μM CaM1–148, 23 nM calcium",less than 10%
same,level of saturation of CaMKIIp by CaM1–148,"[1]; 10 μM CaM1–148, 311 nM calcium",more than 95%
same,Kd,"[1]; Kd of (Ca^2+)4-CaM1–148 for Fl-CaMKIIp, 10 mM CaCl2, stoichiometric range, upper limit",≤ 10 nM
same,concentration of apo CaM-CaMKIIp in presence of 5 eq. CaMKIIp,"[1]; apo, 2 μM CaM, 10 μM CaMKIIp",≤ 10%
"CaM1–80: N-domain fragment of calmodulin, residues 1–80","ΔG1 of calcium binding, sites I and II",[2]; [5],-5.92 ± 0.38 kcal/mol
same,"ΔGc, sites I and II",[2]; peptide equivalent 0,-1.73 ± 0.68 kcal/mol
same,"ΔGc, sites I and II",[2]; peptide equivalent 5 (CaMKIIp),-3.38 ± 1.18 kcal/mol
"CaM76–148: C-domain fragment of calmodulin, residues 76–148","ΔG1 of calcium binding, sites III and IV",[3]; [5],-5.45 ± 0.51 kcal/mol
same,"ΔGc, sites III and IV",[3]; peptide equivalent 0,-4.57 ± 1.15 kcal/mol
same,"ΔGc, sites III and IV",[3]; peptide equivalent 5 (CaMKIIp),-2.81 ± 0.47 kcal/mol
XRhod5F,lower Kd for calcium versus Oregon Green,[4],~ 20 fold
